Data taken from ChEMBL document CHEMBL5329156, “Discovery and development of novel substituted monohydrazides as potent antifungal agents” (RSC Med Chem, 2023).
≈ marks a conversion by molar mass, not a printed value.

Legend:
Assay type in all cases: functional
[Candida] auris [1] = Antifungal activity against Candida auris AR Bank # 381 assessed as fungal growth inhibition by double dilution method; conditions: Candidozyma auris
Summary of the method: (§1)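 Broth microdilution after CLSI M27-A3/M38-A2 with minor changes. Single colony grown overnight in YPD at 35 °C, 200 rpm. Compound final range 0.06-31.3 µg/mL; incubated 48 h at 35 °C.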

[Candida] auris [2] = Antifungal activity against Candida auris AR Bank # 382 assessed as fungal growth inhibition by double dilution method; conditions: Candidozyma auris; summary of the method: as §1
[Candida] auris [3] = Antifungal activity against Candida auris AR Bank # 383 assessed as fungal growth inhibition by double dilution method; conditions: Candidozyma auris; summary of the method: as §1
[Candida] auris [4] = Antifungal activity against Candida auris AR Bank # 384 assessed as fungal growth inhibition by double dilution method; conditions: Candidozyma auris; summary of the method: as §1
[Candida] auris [5] = Antifungal activity against Candida auris AR Bank # 385 assessed as fungal growth inhibition by double dilution method; conditions: Candidozyma auris; summary of the method: as §1
[Candida] auris [6] = Antifungal activity against Candida auris AR Bank # 386 assessed as fungal growth inhibition by double dilution method; conditions: Candidozyma auris; summary of the method: as §1
[Candida] auris [7] = Antifungal activity against Candida auris AR Bank # 387 assessed as fungal growth inhibition by double dilution method; conditions: Candidozyma auris; summary of the method: as §1
[Candida] auris [8] = Antifungal activity against Candida auris AR Bank # 388 assessed as fungal growth inhibition by double dilution method; conditions: Candidozyma auris; summary of the method: as §1
[Candida] auris [9] = Antifungal activity against Candida auris AR Bank # 389 assessed as fungal growth inhibition by double dilution method; conditions: Candidozyma auris; summary of the method: as §1
[Candida] auris [10] = Antifungal activity against Candida auris AR Bank # 390 assessed as fungal growth inhibition by double dilution method; conditions: Candidozyma auris; summary of the method: as §1
Candida duobushaemulonii [11] = assay: Antifungal activity against Candida duobushaemulonii AR Bank # 391 assessed as fungal growth inhibition by double dilution method; conditions: Candidozyma duobushaemuli; summary of the method: as §1
Candida duobushaemulonii [12] = assay: Antifungal activity against Candida duobushaemulonii AR Bank # 392 assessed as fungal growth inhibition by double dilution method; conditions: Candidozyma duobushaemuli; summary of the method: as §1
[Candida] haemuloni [13] = Antifungal activity against Candida haemulonii AR Bank # 393 assessed as fungal growth inhibition by double dilution method; conditions: Candidozyma haemuli; summary of the method: as §1
Candida duobushaemulonii [14] = assay: Antifungal activity against Candida duobushaemulonii AR Bank # 394 assessed as fungal growth inhibition by double dilution method; conditions: Candidozyma duobushaemuli; summary of the method: as §1
[Candida] haemuloni [15] = Antifungal activity against Candida haemulonii AR Bank # 395 assessed as fungal growth inhibition by double dilution method; conditions: Candidozyma haemuli; summary of the method: as §1
Kodamaea ohmeri = assay: Antifungal activity against Kodamaea ohmeri AR Bank # 396 assessed as fungal growth inhibition by double dilution method; summary of the method: as §1
Pichia kudriavzevii [16] = assay: Antifungal activity against Pichia kudriavzevii AR Bank # 397 assessed as fungal growth inhibition by double dilution method; summary of the method: as §1
Clavispora lusitaniae = assay: Antifungal activity against Clavispora lusitaniae AR Bank # 398 assessed as fungal growth inhibition by double dilution method; summary of the method: as §1
Saccharomyces cerevisiae [17] = assay: Antifungal activity against Saccharomyces cerevisiae AR Bank # 399 assessed as fungal growth inhibition by double dilution method; summary of the method: as §1
Saccharomyces cerevisiae [18] = assay: Antifungal activity against Saccharomyces cerevisiae AR Bank # 400 assessed as fungal growth inhibition by double dilution method; summary of the method: as §1
Candida albicans [19] = assay: Antifungal activity against Candida albicans ATCC 10231 assessed as fungal growth inhibition by double dilution method; summary of the method: as §1
Candida albicans [20] = assay: Antifungal activity against Candida albicans ATCC 64124 assessed as fungal growth inhibition by double dilution method
Summary of the method: (§2)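 Broth microdilution after CLSI M27-A3/M38-A2 with minor modifications. A single colony was grown overnight in YPD at 35 °C with shaking at 200 rpm. Cells were mixed 1:1 with compound (final 0.06-31.3 µg/mL, from DMSO stocks) and incubated 48 h at 35 °C.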

Candida albicans [21] = assay: Antifungal activity against itraconazole/fluconazole susceptible Candida albicans ATCC MYA-2876 assessed as fungal growth inhibition by double dilution method; summary of the method: as §2
Candida albicans [22] = assay: Antifungal activity against itraconazole/fluconazole resistant Candida albicans ATCC 90819 assessed as fungal growth inhibition by double dilution method; summary of the method: as §2
Candida albicans [23] = assay: Antifungal activity against itraconazole/fluconazole susceptible Candida albicans ATCC MYA-2310 assessed as fungal growth inhibition by double dilution method; summary of the method: as §2
Candida albicans [24] = assay: Antifungal activity against itraconazole/fluconazole resistant Candida albicans ATCC MYA-1237 assessed as fungal growth inhibition by double dilution method; summary of the method: as §2
Candida albicans [25] = assay: Antifungal activity against itraconazole/fluconazole resistant Candida albicans ATCC MYA-1003 assessed as fungal growth inhibition by double dilution method; summary of the method: as §2
Nakaseomyces glabratus [26] = assay: Antifungal activity against Candida glabrata ATCC 2001 assessed as fungal growth inhibition by double dilution method; summary of the method: as §1
Pichia kudriavzevii [27] = assay: Antifungal activity against Pichia kudriavzevii ATCC 6258 assessed as fungal growth inhibition by double dilution method; summary of the method: as §1
Nakaseomyces glabratus [28] = assay: Antifungal activity against Candida glabrata ATCC 22019 assessed as fungal growth inhibition by double dilution method; summary of the method: as §1
[Candida] auris [29] = Antifungal activity against Candida auris AR Bank # 0384 assessed as fungal growth inhibition by double dilution method; conditions: Candidozyma auris; summary of the method: as §1
[Candida] auris [30] = Antifungal activity against Candida auris AR Bank # 0390 assessed as fungal growth inhibition by double dilution method; conditions: Candidozyma auris; summary of the method: as §1
Cryptococcus neoformans = assay: Antifungal activity against Cryptococcus neoformans ATCC MYA-895 assessed as fungal growth inhibition by double dilution method; summary of the method: as §1
Aspergillus terreus = assay: Antifungal activity against Aspergillus terreus ATCC MYA-3633 assessed as fungal growth inhibition by double dilution method
Aspergillus fumigatus [31] = assay: Antifungal activity against Aspergillus fumigatus NRRL 163 assessed as fungal growth inhibition by double dilution method
Aspergillus flavus = assay: Antifungal activity against Aspergillus flavus ATCC MYA-3631 assessed as fungal growth inhibition by double dilution method
Aspergillus nidulans = assay: Antifungal activity against Aspergillus nidulans ATCC 38163 assessed as fungal growth inhibition by double dilution method
Aspergillus fumigatus [32] = assay: Antifungal activity against Aspergillus fumigatus NRRL 5109 assessed as fungal growth inhibition by double dilution method
Aspergillus fumigatus [33] = assay: Antifungal activity against Aspergillus fumigatus NRRL 6113 assessed as fungal growth inhibition by double dilution method

Row | SMILES | MIC (Candida albicans [19]) | MIC (Candida albicans [20]) | MIC (Candida albicans [21]) | MIC (Candida albicans [22]) | MIC (Candida albicans [23]) | MIC (Candida albicans [24]) | MIC (Candida albicans [25]) | MIC (Nakaseomyces glabratus [26]) | MIC (Pichia kudriavzevii [27]) | MIC (Nakaseomyces glabratus [28]) | MIC ([Candida] auris [29]) | MIC ([Candida] auris [30]) | MIC (Cryptococcus neoformans) | MIC (Aspergillus terreus) | MIC (Aspergillus fumigatus [31]) | MIC (Aspergillus flavus) | MIC (Aspergillus nidulans) | MIC (Aspergillus fumigatus [32]) | MIC (Aspergillus fumigatus [33]) | other results
1 | O=C(NNc1ccc(Cl)cc1)c1cnccn1 |  |  |  |  |  |  |  |  |  |  |  |  |  |  |  |  |  |  |  | MIC ([Candida] auris [1]): 7.8 µg/mL (≈ 31.4 µM); MIC ([Candida] auris [2]): 15.6 µg/mL (≈ 62.7 µM); MIC ([Candida] auris [3]): 3.9 µg/mL (≈ 15.7 µM); MIC ([Candida] auris [4]): 1.95 µg/mL (≈ 7.84 µM); MIC ([Candida] auris [5]): 31.3 µg/mL (≈ 126 µM); MIC ([Candida] auris [6]): 7.8 µg/mL (≈ 31.4 µM); MIC ([Candida] auris [7]): 15.6 µg/mL (≈ 62.7 µM); MIC ([Candida] auris [8]): 7.8 µg/mL (≈ 31.4 µM); MIC ([Candida] auris [9]): 7.8 µg/mL (≈ 31.4 µM); MIC ([Candida] auris [10]): 3.9 µg/mL (≈ 15.7 µM); MIC (Candida duobushaemulonii [11]): 1.95 µg/mL (≈ 7.84 µM); MIC (Candida duobushaemulonii [12]): 1.95 µg/mL (≈ 7.84 µM); MIC ([Candida] haemuloni [13]): 1.95 µg/mL (≈ 7.84 µM); MIC (Candida duobushaemulonii [14]): 1.95 µg/mL (≈ 7.84 µM); MIC ([Candida] haemuloni [15]): 3.9 µg/mL (≈ 15.7 µM); MIC (Kodamaea ohmeri): 1.95 µg/mL (≈ 7.84 µM); MIC (Pichia kudriavzevii [16]): 3.9 µg/mL (≈ 15.7 µM); MIC (Clavispora lusitaniae): 3.9 µg/mL (≈ 15.7 µM); MIC (Saccharomyces cerevisiae [17]): 3.9 µg/mL (≈ 15.7 µM); MIC (Saccharomyces cerevisiae [18]): 3.9 µg/mL (≈ 15.7 µM)
2 | O=C(NNc1cccc(F)c1)c1ccc(F)cc1F | 0.24 µg/mL (≈ 0.902 µM) | 1.95 µg/mL (≈ 7.32 µM) | 3.9 µg/mL (≈ 14.6 µM) | 7.8 µg/mL (≈ 29.3 µM) | 3.9 µg/mL (≈ 14.6 µM) | 0.98 µg/mL (≈ 3.68 µM) | 1.95 µg/mL (≈ 7.32 µM) | 7.8 µg/mL (≈ 29.3 µM) | 1.95 µg/mL (≈ 7.32 µM) | 3.9 µg/mL (≈ 14.6 µM) | 1.95 µg/mL (≈ 7.32 µM) | 0.24 µg/mL (≈ 0.902 µM) | 1.95 µg/mL (≈ 7.32 µM) | 1.95 µg/mL (≈ 7.32 µM) | > 31.3 µg/mL | > 31.3 µg/mL | 3.9 µg/mL (≈ 14.6 µM) | > 31.3 µg/mL | > 31.3 µg/mL | 
3 | O=C(NNc1ccc(F)cc1)c1ccc(F)cc1F | 0.49 µg/mL (≈ 1.84 µM) | 7.8 µg/mL (≈ 29.3 µM) | 7.8 µg/mL (≈ 29.3 µM) | 1.95 µg/mL (≈ 7.32 µM) | 3.9 µg/mL (≈ 14.6 µM) | 1.95 µg/mL (≈ 7.32 µM) | 1.95 µg/mL (≈ 7.32 µM) | 7.8 µg/mL (≈ 29.3 µM) | 1.95 µg/mL (≈ 7.32 µM) | 15.6 µg/mL (≈ 58.6 µM) | 1.95 µg/mL (≈ 7.32 µM) | 1.95 µg/mL (≈ 7.32 µM) | 0.49 µg/mL (≈ 1.84 µM) | 3.9 µg/mL (≈ 14.6 µM) | > 31.3 µg/mL | > 31.3 µg/mL | 3.9 µg/mL (≈ 14.6 µM) | > 31.3 µg/mL | > 31.3 µg/mL | 
4 | O=C(NNc1cccc(F)c1)c1ccc(F)cn1 | 0.49 µg/mL (≈ 1.97 µM) | 0.49 µg/mL (≈ 1.97 µM) | 3.9 µg/mL (≈ 15.6 µM) | 3.9 µg/mL (≈ 15.6 µM) | 3.9 µg/mL (≈ 15.6 µM) | 3.9 µg/mL (≈ 15.6 µM) | 1.95 µg/mL (≈ 7.82 µM) | 31.3 µg/mL (≈ 126 µM) | 0.24 µg/mL (≈ 0.963 µM) | 1.95 µg/mL (≈ 7.82 µM) | 1.95 µg/mL (≈ 7.82 µM) | 1.95 µg/mL (≈ 7.82 µM) | ≤ 0.06 µg/mL | 1.95 µg/mL (≈ 7.82 µM) | > 31.3 µg/mL | 7.8 µg/mL (≈ 31.3 µM) | 0.98 µg/mL (≈ 3.93 µM) | > 31.3 µg/mL | > 31.3 µg/mL | 
5 | COc1ccc(NNC(=O)c2ncc(F)cc2F)cc1 | 1.95 µg/mL (≈ 6.98 µM) | 1.95 µg/mL (≈ 6.98 µM) | 1.95 µg/mL (≈ 6.98 µM) | 1.95 µg/mL (≈ 6.98 µM) | 1.95 µg/mL (≈ 6.98 µM) | 0.98 µg/mL (≈ 3.51 µM) | 0.98 µg/mL (≈ 3.51 µM) | 7.8 µg/mL (≈ 27.9 µM) | 0.98 µg/mL (≈ 3.51 µM) | 7.8 µg/mL (≈ 27.9 µM) | 3.9 µg/mL (≈ 14 µM) | 0.98 µg/mL (≈ 3.51 µM) | 1.95 µg/mL (≈ 6.98 µM) | 31.3 µg/mL (≈ 112 µM) | 31.3 µg/mL (≈ 112 µM) | > 31.3 µg/mL | 1.95 µg/mL (≈ 6.98 µM) | 31.3 µg/mL (≈ 112 µM) | 31.3 µg/mL (≈ 112 µM) | 
6 | O=C(NNc1cccc(F)c1)c1ccc(Br)cn1 | 0.49 µg/mL (≈ 1.58 µM) | 0.49 µg/mL (≈ 1.58 µM) | 1.95 µg/mL (≈ 6.29 µM) | 3.9 µg/mL (≈ 12.6 µM) | 3.9 µg/mL (≈ 12.6 µM) | 3.9 µg/mL (≈ 12.6 µM) | 0.98 µg/mL (≈ 3.16 µM) | > 31.3 µg/mL | 0.24 µg/mL (≈ 0.774 µM) | 7.8 µg/mL (≈ 25.2 µM) | 1.95 µg/mL (≈ 6.29 µM) | 1.95 µg/mL (≈ 6.29 µM) | 0.06 µg/mL (≈ 0.193 µM) | 0.98 µg/mL (≈ 3.16 µM) | > 31.3 µg/mL | 15.6 µg/mL (≈ 50.3 µM) | 1.95 µg/mL (≈ 6.29 µM) | > 31.3 µg/mL | > 31.3 µg/mL | 
